Compound activity deposited in PubChem by several laboratories.
CSC inhib: blocks cancer stem cells; cancer stem cell-like cells viability, luminescence; AID 2717; inhibition, % at 7.5 µM; actives 1.1% (n = 300,000); in the data active = inhibition above about 75%; tested in HMLE shEcad cells
XBP1 UPR activ: adaptive UPR (XBP1) activation | AID 463104 | actives 0.33% (n = 330,000) | activation, % at 20 µM | CHO-XBP1 luciferase reporter, IRE1-XBP1 UPR activation, luminescence; percent of tunicamycin response, DMSO as zero;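 active = versus positive control, 20 µM dose yields 30% or more activation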
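Signal: luciferase luminescence; Assay system: CHO-XBP1 luciferase reporter cells; Amount: one thousand reporter cells per well; Dosing: 20 µM single concentration, DMSO 1%; Benchmarks: high control tunicamycin 10 µg/mL final, low control DMSO vehicle only; Schedule: 6 h compound exposure at 37 °C, 5% CO2; Evaluation: percent activation relative to tunicamycin reference.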
UPR CHOP act: apoptotic UPR (CHOP) activation; actives 0.34% (n = 330,000); activation, % at 10 µM; CHO-CHOP luciferase reporter, luminescence; percent of tunicamycin response over DMSO baseline; AID 449763;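 active = at 10 µM dose, activation of 40% or more, normalized to positive control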
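Test system: CHO-CHOP cells, stable luciferase reporter of PERK-eIF2a-CHOP signalling | Quantity: 500 CHO-CHOP cells per well | Buffer or medium: F12 plus 10% serum | Compound dosing: 10 µM single point, 0.5% DMSO | Schedule: 6 h compound treatment, 37 °C | Signal: Luciferase luminescence | Control set: Tunicamycin high control, DMSO low control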
Beta apoptosis: blocks beta cell apoptosis | actives 0.8% (n = 300,000) | INS-1E cytokine-induced death, ATP luminescence, 48 h; percent of positive-control rescue, neutral wells zero | protection from apoptosis, % (test concentration not listed);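 active = Every replicate reaches about 75%, or at least half do and their mean reaches it too, limit read from the data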;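 note: higher means more ATP so stronger rescue from cytokine killing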
SKKanGAS inh: SKKanGAS growth inhibition | S. pyogenes SKKanGAS, kanamycin growth, BacTiter-Glo, 6 h | inhibition, % at 7.5 µM | actives 1.3% (n = 300,000) | AID 1662;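 active = mean replicate score, as percent of positive control median, at least 50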;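 note: strain carries kanamycin resistance gene driven by streptokinase promoter and grows in 40 µg/ml kanamycin; loss of luminescence reflects streptokinase promoter inhibition or plain growth inhibition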
Mdm2-MdmX inh: disrupts the human Mdm2-MdmX interaction. inhibition, % at 8 µM. AID 485346. actives 3% (n = 330,000). O15151+Q00987. SaOS-2 split-luciferase Mdm2/MdmX complementation, luminescence;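 active = inhibition of at least 50% at 8 µM in the primary screen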
Target sequence (O15151 whole entry, looked up): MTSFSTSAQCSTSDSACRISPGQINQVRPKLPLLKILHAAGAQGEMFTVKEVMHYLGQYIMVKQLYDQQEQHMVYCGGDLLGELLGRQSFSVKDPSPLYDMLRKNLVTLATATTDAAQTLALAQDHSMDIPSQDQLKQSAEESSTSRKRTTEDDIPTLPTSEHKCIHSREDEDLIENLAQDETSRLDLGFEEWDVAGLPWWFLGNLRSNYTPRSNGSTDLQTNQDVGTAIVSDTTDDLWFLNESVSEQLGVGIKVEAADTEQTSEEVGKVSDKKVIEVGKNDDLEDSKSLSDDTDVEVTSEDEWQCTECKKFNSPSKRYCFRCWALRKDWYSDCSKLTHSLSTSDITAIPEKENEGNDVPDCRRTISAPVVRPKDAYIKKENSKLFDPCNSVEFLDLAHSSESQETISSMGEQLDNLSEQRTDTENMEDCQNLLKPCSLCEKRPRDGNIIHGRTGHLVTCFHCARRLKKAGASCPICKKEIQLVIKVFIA
Target sequence (Q00987 whole entry, looked up): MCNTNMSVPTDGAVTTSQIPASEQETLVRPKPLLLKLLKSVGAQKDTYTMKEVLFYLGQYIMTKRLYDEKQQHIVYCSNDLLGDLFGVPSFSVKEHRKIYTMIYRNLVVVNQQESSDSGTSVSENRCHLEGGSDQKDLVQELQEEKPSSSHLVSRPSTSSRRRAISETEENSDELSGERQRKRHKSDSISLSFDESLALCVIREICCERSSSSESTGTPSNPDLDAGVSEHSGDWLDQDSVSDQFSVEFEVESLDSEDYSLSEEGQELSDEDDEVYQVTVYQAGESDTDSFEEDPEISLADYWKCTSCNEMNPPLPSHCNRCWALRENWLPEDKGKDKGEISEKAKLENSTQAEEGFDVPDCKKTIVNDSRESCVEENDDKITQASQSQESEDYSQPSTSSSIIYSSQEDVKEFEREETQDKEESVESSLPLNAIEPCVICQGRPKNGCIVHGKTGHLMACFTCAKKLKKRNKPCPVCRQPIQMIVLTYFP
Mdm2 MdmX conf: confirmation of human Mdm2/MdmX interaction inhibitors; shares compounds with Mdm2-MdmX inh; Mdm2-MdmX binding, luminescent assay; inhibition, % at 8 µM; actives 55% (n = 10,000); in the data active = inhibition above about 40%
Full FLuc ctr: inhibits full-length luciferase, flagging false Mdm2/MdmX hits. shares compounds with Mdm2-MdmX inh. SaOS-2 full-length luciferase counterscreen, luminescence. inhibition, % at 8 µM. actives 77% (n = 6,200);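 active = mean inhibition at 8 µM reaching about 37%, which flags the compound as non-specific, limit read from the data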;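 note: p53-null SaOS-2 cells with luciferase driven by a doxycycline-inducible promoter; compound on cells about two nights before reading with doxycycline added after day one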
Of the large screens only hits and unclear results are named; the others gave an inactive call (follow-up assays come after a bar, where shown). Sampled rows, rich in hits. Any-hit rate of the full collection: about 4.8%.

CCOc1cc(NC(=O)c2ccco2)c(OCC)cc1NC(=O)COc1ccccc1C	Mdm2-MdmX inh 99 | Mdm2 MdmX conf inactive | Full FLuc ctr inactive
Cc1ccc(-c2nc(C(=O)NCCCN(C)C)cc3c2[nH]c2ccccc23)cc1	Mdm2-MdmX inh 66.4 | Mdm2 MdmX conf inactive
COc1cc(C(CCN2CCOCC2)c2c(OC)cc(OC)c3c(-c4ccccc4)cc(=O)oc23)cc(OC)c1OC (stereo unspecified)	none (no result: CSC inhib, Beta apoptosis, SKKanGAS inh)
Cc1nc(NC(=O)/C=C/c2ccccc2)sc1C(=O)Nc1ccc(Cl)cc1	Mdm2-MdmX inh 50.5 | Mdm2 MdmX conf inactive | Full FLuc ctr 53.4
Nc1c(C(=O)Nc2ccccc2)c2nc3ccccc3nc2n1-c1ccc(O)cc1	none
O=C(N/N=C/c1cc([N+](=O)[O-])ccc1O)c1cccc2ccccc12	Beta apoptosis 102, SKKanGAS inh 94, Mdm2-MdmX inh 62 | Mdm2 MdmX conf 68 | Full FLuc ctr 43
c1ccc(-c2nc(NCCCn3ccnc3)c3ccccc3n2)cc1	none
COc1cc(/C=N/N=C(N)N)ccc1OCc1ccc(Cl)cc1	Beta apoptosis 98, Mdm2-MdmX inh 101 | Mdm2 MdmX conf 50 | Full FLuc ctr 127
S=C(NCc1ccc2[nH]c3c(c2c1)CCCC3)Nc1ccccc1Cl	Mdm2-MdmX inh 64 (no result: CSC inhib) | Mdm2 MdmX conf inactive
CCc1ccc(OCCNC(=O)c2ccccc2SCc2ccccc2)cc1	Mdm2-MdmX inh 80 | Mdm2 MdmX conf 80 | Full FLuc ctr 57
O=C(N/N=C(\Cc1ncc[nH]1)c1ccccc1)c1ccncc1	CSC inhib 79, Beta apoptosis 101, Mdm2-MdmX inh 67 | Mdm2 MdmX conf 63 | Full FLuc ctr inactive
COc1ccc(C(=O)Nc2c3c(nn2-c2ccc(Cl)cc2)CS(=O)(=O)C3)cc1	none
Cc1ccc(NC(=O)Cn2nnc(C(=O)NCc3cccs3)c2N)cc1	none
CCOC(=O)c1c(CN2CCN(C)CC2)n(-c2ccccc2)c2cc(Br)c(O)cc12	Mdm2-MdmX inh 60.8 | Mdm2 MdmX conf 45.6 | Full FLuc ctr 39.3
O=C(CN1CC(c2ccccc2)CC1=O)N/N=C/c1cc(Br)ccc1O (stereo unspecified)	SKKanGAS inh 79, Mdm2-MdmX inh 62 | Mdm2 MdmX conf 65 | Full FLuc ctr 43
Nc1ccc(N=Nc2ccccc2O)c(N)c1	none
O=C(NC(=S)Nc1cc(C(F)(F)F)ccc1N1CCOCC1)c1sc2ccccc2c1Cl	Mdm2-MdmX inh 50.4 | Mdm2 MdmX conf inactive
COc1ccc(Nc2ncnc3ccc(Br)cc23)cc1OC	Mdm2-MdmX inh 58 | Mdm2 MdmX conf 64 | Full FLuc ctr inactive
O=C(Nc1ccc(O)c2c(=O)cc(-c3ccccc3Cl)oc12)c1ccc(Cl)c(Cl)c1	Mdm2-MdmX inh 66 | Mdm2 MdmX conf inactive
O=C(Nc1ccc(Cl)cc1)Nc1ccc(Cl)c(Cl)c1	Beta apoptosis 113.1, Mdm2-MdmX inh 89.3 (no result: SKKanGAS inh) | Mdm2 MdmX conf 89.6 | Full FLuc ctr inactive
CCn1c2ccccc2c2cc(N)ccc21	none
CCCCn1c(NC(=S)Nc2ccccc2)nc2ccccc21	Mdm2-MdmX inh 58 (no result: CSC inhib) | Mdm2 MdmX conf inactive | Full FLuc ctr 94
Cc1ccc2c(c1)C(=O)CC(c1ccc3c(c1)OCCO3)O2 (stereo unspecified)	none
COc1ccc(C(CNS(=O)(=O)c2ccc(F)cc2)N2CCN(C)CC2)cc1 (stereo unspecified)	none (no result: CSC inhib)
O=C(CN1C(=O)NC2(CCCC2)C1=O)Nc1nc2ccccc2[nH]1	none
Cc1noc(C)c1CSCC(=O)N(C)CC(=O)Nc1ccc(Cl)cc1	none
CCCNC(=O)c1ccc(N2CCC3(CC2)CC(c2cccc(Br)c2)=NO3)c(NC(=O)c2ccc(Cl)c([N+](=O)[O-])c2)c1	Mdm2-MdmX inh 61 | Mdm2 MdmX conf inactive
COc1ccccc1NC(=O)c1sc2ncn(Cc3cccc(C)c3)c(=O)c2c1C	none
CCCCn1c(NC(=O)CC)c(C#N)c2nc3ccccc3nc21	none
O=C(/C=C/c1ccc(F)cc1)Nc1cc(S(=O)(=O)N2CCOCC2)ccc1N1CCCC1	none
O=C(NNC1=C(C(=O)C(F)(F)F)CCC1)c1ccccc1Cl	none
O=C(Nc1nnc(C2=COCCO2)o1)c1cccc([N+](=O)[O-])c1	none (no result: Beta apoptosis)
Cc1ccc2c(c1)-c1c(ssc1=S)C(C)(C)N2C(=O)CSc1nncn1C	none
Cc1cccn2c(=O)c3cc(C(=O)NCCN4CCOCC4)c(=N)n(Cc4ccc(F)cc4)c3nc12	Mdm2-MdmX inh 81 | Mdm2 MdmX conf 78 | Full FLuc ctr inactive
O=C(CSc1nc2c(oc3ccccc32)c(=O)n1CC1CCCO1)NCc1ccccc1 (stereo unspecified)	Mdm2-MdmX inh 65.9 | Mdm2 MdmX conf inactive
CCCCC(=NCCc1c(C)[nH]c2ccccc12)C1=C(O)CC(c2ccccc2)CC1=O (stereo unspecified)	Mdm2-MdmX inh 57 | Mdm2 MdmX conf 45 | Full FLuc ctr 59
COc1cc(C(=O)NC(C)c2cccc3ccccc23)cc(OC)c1OC (stereo unspecified)	none
CCCCn1c(=O)[nH]c(=O)c2c1ncn2Cc1ccco1	none
O=C(NNC1=C(C(=O)C(F)(F)F)CCC1)c1ccccc1O	SKKanGAS inh 87 (no result: CSC inhib) | Mdm2 MdmX conf inactive
Cc1cccc(N(C(=O)CNC(=O)c2ccco2)C(C(=O)NC2CCCCC2)c2cccnc2)c1 (stereo unspecified)	none
COC(=O)C1=C(CN2CCCc3ccccc32)NC(=O)NC1c1ccc(F)cc1 (stereo unspecified)	Mdm2-MdmX inh 70 | Mdm2 MdmX conf 72 | Full FLuc ctr 38
Cc1cc(NC(=O)CCC(=O)N(CC(=O)NCC2CCCO2)c2ccc(F)c(Cl)c2)no1 (stereo unspecified)	none
O=C(Nc1cccc(-c2cnc3ccccc3n2)c1)C1CC(=O)N(c2ccccc2)C1 (stereo unspecified)	none
COc1cc(OC)cc(C(=O)N[C@H](C(=O)OCC(=O)Nc2ccc3c(c2)OCO3)C(C)C)c1	none (no result: SKKanGAS inh)
O=C(C1CCCN(S(=O)(=O)c2ccccc2)C1)N1CCCCC1 (stereo unspecified)	none
CCN(CC)CCCN(C(=O)c1ccccc1F)c1nc(-c2ccc(OC)cc2)cs1	Mdm2-MdmX inh 50 | Mdm2 MdmX conf 42 | Full FLuc ctr 69
O=C(Nc1nc2ccc(S(=O)(=O)N3CCCCC3)cc2s1)C1CCCO1 (stereo unspecified)	none
CC1CCCN(C(=O)CNS(=O)(=O)c2cccs2)C1 (stereo unspecified)	none
CCOc1ccc(N/C(N)=N/c2nc(CSc3nnc(C)s3)cc(=O)[nH]2)cc1	CSC inhib inconclusive, Mdm2-MdmX inh 67 | Mdm2 MdmX conf 56 | Full FLuc ctr 81
